Assay results taken from publication PMC4629212 (Acta Pharmaceutica Sinica. B, 2015).

Assays:
AChE [1] = target: T1, AChE (Electrophorus electricus, UniProt O42275); test: biochemical; design: species or system Electric Eel; details: for inhibition at 50 µM: 0.25 h, read-out: Inhibition ratios for AChE
HepG-2 cells = test: MTT assay of HepG-2 cell viability; type: cell-based, human; details: for Inhibition ratios for HepG-2 cell viability: 10 μmol/L compound, 48 h, mean of three independent experiments; for Effect on HepG-2 cell viability (in words): 10 μmol/L
Outline: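 HepG-2 cells were kept at 37 °C under 5% CO2 and seeded at 5×10^3 cells/well. After 12 h, test compound was added at 10 µmol/L for 48 h. Viability was read by MTT conversion to purple formazan, and the inhibition rate was calculated against untreated cells set as 100%.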

BChE = BChE (Equus caballus, UniProt P81908); test: BChE inhibition, modified Ellman method; type: biochemical, equine; details: for inhibition at 50 µM: 0.25 h, read-out: Inhibition ratios for BChE
BChE, sequence (P81908 whole entry): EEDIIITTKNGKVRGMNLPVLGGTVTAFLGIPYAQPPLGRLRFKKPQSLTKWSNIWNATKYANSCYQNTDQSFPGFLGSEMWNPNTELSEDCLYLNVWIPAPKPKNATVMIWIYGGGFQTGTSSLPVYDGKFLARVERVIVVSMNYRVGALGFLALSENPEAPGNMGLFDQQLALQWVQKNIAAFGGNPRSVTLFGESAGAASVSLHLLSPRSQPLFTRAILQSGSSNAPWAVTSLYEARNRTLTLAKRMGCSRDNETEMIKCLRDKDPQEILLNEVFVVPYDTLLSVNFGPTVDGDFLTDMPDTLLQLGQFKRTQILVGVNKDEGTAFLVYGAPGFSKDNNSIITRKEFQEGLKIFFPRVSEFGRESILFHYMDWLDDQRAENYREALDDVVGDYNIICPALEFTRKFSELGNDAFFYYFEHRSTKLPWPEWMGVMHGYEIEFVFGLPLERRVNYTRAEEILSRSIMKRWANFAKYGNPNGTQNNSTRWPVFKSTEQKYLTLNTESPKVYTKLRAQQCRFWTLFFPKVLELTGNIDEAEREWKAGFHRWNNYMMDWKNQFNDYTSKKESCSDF

[2] = Metal-chelating study by UV-Vis spectrometry; type: physicochemical
Outline: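 Test compound (20 μmol/L final) was incubated in water for 30 min at room temperature, alone or with CuSO4, FeCl3 or ZnCl2 (each 20 μmol/L final). UV-Vis absorption spectra were then recorded from 200 to 500 nm.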

AChE [3] = target: T1, AChE; test: Kinetic characterization of AChE inhibition; type: biochemical, Electric Eel; details: Lineweaver–Burk plots
Outline: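 Acetylthiocholine hydrolysis by AChE was measured at six substrate concentrations in 0.1 mol/L KH2PO4/K2HPO4 buffer, pH 8.0, with DTNB. Test compound was pre-incubated with the enzyme for 15 min at 37 °C before substrate was added. Absorbance was read at 412 nm, and a parallel no-inhibitor control was run.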

T1 sequence (O42275 24-633): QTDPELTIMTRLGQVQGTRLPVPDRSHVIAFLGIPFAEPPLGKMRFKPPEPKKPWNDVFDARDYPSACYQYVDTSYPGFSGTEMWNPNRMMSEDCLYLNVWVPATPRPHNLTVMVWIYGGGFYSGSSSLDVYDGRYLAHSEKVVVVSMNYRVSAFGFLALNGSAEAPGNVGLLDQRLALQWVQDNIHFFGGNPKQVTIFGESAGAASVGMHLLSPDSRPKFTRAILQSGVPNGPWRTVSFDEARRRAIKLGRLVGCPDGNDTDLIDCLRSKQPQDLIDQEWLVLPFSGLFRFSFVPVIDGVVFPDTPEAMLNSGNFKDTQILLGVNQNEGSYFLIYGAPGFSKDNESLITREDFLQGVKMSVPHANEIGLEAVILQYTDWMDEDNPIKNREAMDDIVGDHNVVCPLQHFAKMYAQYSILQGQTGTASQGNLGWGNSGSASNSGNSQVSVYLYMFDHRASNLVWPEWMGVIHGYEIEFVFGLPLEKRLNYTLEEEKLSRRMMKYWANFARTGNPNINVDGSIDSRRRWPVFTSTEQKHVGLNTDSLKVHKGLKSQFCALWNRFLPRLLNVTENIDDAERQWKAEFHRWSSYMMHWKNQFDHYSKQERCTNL

Structure (SMILES)	inhibition at 50 µM (AChE [1]) [%]	Inhibition ratios for HepG-2 cell viability (HepG-2 cells) [%]	inhibition at 50 µM (BChE) [%]	IC50 (AChE [1]) [µM]	IC50 (BChE) [µM]	further results
CCCCNC(=O)COc1cc(O)c2c(=O)c(-c3ccc(O)cc3)coc2c1 [Compound 4a, N-butyl-2-(5-hydroxy-3-(4-hydroxyphenyl)-4-oxo-4H-chromen-7-yloxy)acetamide]	7.88 ± 3.58	6.40	1.19 ± 0.59			
CN(C)CCNC(=O)COc1cc(O)c2c(=O)c(-c3ccc(O)cc3)coc2c1.Cl [Compound 4b, N-(2-(dimethylamino)ethyl)-2-(5-hydroxy-3-(4-hydroxyphenyl)-4-oxo-4H-chromen-7-yloxy)acetamide hydrochloride]	90.4 ± 1.23	1.53	26.1 ± 2.52	2.75 ± 0.28	> 50	Metal-chelating ability (overall) [2]: potent metal-chelating ability; Chelation of Cu^2+ (UV-Vis spectrum change) ([2]; 20 μmol/L compound, 20 μmol/L Cu^2+, in water): poor chelating ability; Inhibition type of AChE (AChE [3]): mixed-type inhibition; Effect on HepG-2 cell viability (in words) (HepG-2 cells): no obvious effect on cell viability
Cl.NCCCNC(=O)COc1cc(O)c2c(=O)c(-c3ccc(O)cc3)coc2c1 [Compound 4c, N-(3-aminopropyl)-2-(5-hydroxy-3-(4-hydroxyphenyl)-4-oxo-4H-chromen-7-yloxy)acetamide hydrochloride]	37 ± 2.07	14.57	13.8 ± 1.05			
Cl.NCCCCNC(=O)COc1cc(O)c2c(=O)c(-c3ccc(O)cc3)coc2c1 [Compound 4d, N-(4-aminobutyl)-2-(5-hydroxy-3-(4-hydroxyphenyl)-4-oxo-4H-chromen-7-yloxy)acetamide hydrochloride]	34.5 ± 2.76	1.17	9.02 ± 0.23			
Cl.O=C(COc1cc(O)c2c(=O)c(-c3ccc(O)cc3)coc2c1)NCCCCN1CCNCC1 [Compound 4e, 2-(5-hydroxy-3-(4-hydroxyphenyl)-4-oxo-4H-chromen-7-yloxy)-N-(4-(piperazin-1-yl)butyl)acetamide hydrochloride]	19.3 ± 1.87	8.51	11.7 ± 0.82			
Cl.NCCCNCCCNC(=O)COc1cc(O)c2c(=O)c(-c3ccc(O)cc3)coc2c1 [Compound 4f, N-(3-(3-aminopropylamino)propyl)-2-(5-hydroxy-3-(4-hydroxyphenyl)-4-oxo-4H-chromen-7-yloxy)acetamide hydrochloride]	10.2 ± 0.44	11.74	9.52 ± 1.48			
Cl.NCCCNCCCCNC(=O)COc1cc(O)c2c(=O)c(-c3ccc(O)cc3)coc2c1 [Compound 4g, N-(4-(3-aminopropylamino)butyl)-2-(5-hydroxy-3-(4-hydroxyphenyl)-4-oxo-4H-chromen-7-yloxy)acetamide hydrochloride]	16.5 ± 1.36	16.72	17.9 ± 2.83			
Cl.NCCCCNCCCCNC(=O)COc1cc(O)c2c(=O)c(-c3ccc(O)cc3)coc2c1 [Compound 4h, N-(4-(4-aminobutylamino)butyl)-2-(5-hydroxy-3-(4-hydroxyphenyl)-4-oxo-4H-chromen-7-yloxy)acetamide hydrochloride]	51 ± 0.55	16.30	39.2	46.6 ± 3.87	> 50	Effect on HepG-2 cell viability (in words) (HepG-2 cells): no obvious effect on cell viability; Inhibition ratios for BChE (BChE; 50 μmol/L compound, mean±SEM of two experiments, BChE from equine serum): 39.20±5.64%
O=c1c(-c2ccc(O)cc2)coc2cc(O)cc(O)c12 [Genistein, reference compound]				> 100	> 100	inhibition at 100 µM (AChE [1]; read-out: Inhibition of AChE activity): < 50%
Nc1c2c(nc3ccccc13)CCCC2 [Tacrine, reference compound]		57.35				
